What was measured:
[1] = Apparent permeability of the compound after 5 hrs by PAMPA-GI model analysis; type: physicochemical
Summary of the method: (§1)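 PAMPA, gastrointestinal model. Donor 0.5 mM, diluted from 1 mM DMSO stock in phosphate buffer pH 7.4 (0.025 M). Filter coated with 1% w/v phosphatidylcholine in dodecane; acceptor 50% DMSO in buffer. Incubated 5 or 22 h at room temperature with gentle shaking. Both sides analysed by LC-UV at 254 nm, concentration from peak area. Papp in cm/s and % membrane retention calculated by equations; three plates on different days.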

[2] = Apparent permeability of the compound after 22 hrs by PAMPA-GI model analysis; type: physicochemical; summary of the method: as §1
[3] = Apparent permeability of the compound assessed as membrane retention after 5 hrs by PAMPA assay; type: physicochemical; summary of the method: as §1
[4] = Apparent permeability of the compound assessed as membrane retention after 22 hrs by PAMPA assay; type: physicochemical; summary of the method: as §1
[5] = Metabolic stability of the compound in human liver microsomes assessed as unmodified compound remaining after 60 mins; type: ADME; details: read-out: Stability
Summary of the method: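 Compound at 50 μM final (DMSO ≤2%) incubated 60 min at 37 °C with human liver microsomal protein (0.2 mg/mL) and an NADPH-generating system in 125 mM phosphate buffer, pH 7.4. Unmodified parent was quantified by LC–MS and reported as percentage remaining.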

[6] = Induction of phospholipidosis in human Huh-9-13 cells assessed as multilamellar bodies formation at 90 uM by monodansylcadaverine staining; type: cell-based
Summary of the method: (§2)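 Huh-9-13 cells seeded at 25.000 cells/dish in complete DMEM without G418 at 37 °C, 5% CO2. Next day, compound (90 μM) or DMSO added for 3 days. Then stained 30 min with monodansylcadaverine (50 μM; ex 340/em 530 nm), LipidTOX Red (1/1000; ex 577/em 609 nm) or Nile Red (2 μg/mL; yellow-gold at ex 552/em 636 nm). Imaged by confocal microscopy.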

[7] = Induction of steatosis in human Huh-9-13 cells assessed as intracellular accumulation of neutral lipids at 90 uM by Nile Red staining; type: cell-based; summary of the method: as §2
[8] = Induction of steatosis in human Huh-9-13 cells assessed as increase in size of lipid droplets at 90 uM by LipidTOX red staining; type: cell-based; summary of the method: as §2
[9] = test system: Hepatitis C virus isolate HC-J4; assay: Inhibition of RNA-dependent RNA polymerase activity of HCV genotype 1b HC-J4 recombinant N-terminal histidine tagged C-terminal 21 aminoacids truncated NS5B polymerase at 50 uM after 1 hr by standard primer dependent elongation assay
Summary of the method: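 Recombinant NS5BCΔ21 genotype 1b in a primer-dependent elongation assay. […] IC50 is the concentration halving enzyme activity in vitro; mean ± SD of two independent experiments in duplicate.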

[10] = Inhibition of RNA-dependent RNA polymerase activity of HCV genotype 1b HC-J4 recombinant N-terminal histidine tagged C-terminal 21 aminoacids truncated NS5B polymerase after 1 hr by standard primer dependent elongation assay; design: species or system Hepatitis C virus isolate HC-J4
Summary of the method: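 Recombinant NS5BCΔ21 genotype 1b in a primer-dependent elongation assay. IC50 is the concentration halving enzyme activity in vitro; mean ± SD of two independent experiments in duplicate.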

[11] = test system: Hepatitis C virus; assay: Antiviral activity against HCV genotype 1b […] replicon infected in human Huh9-13 cells assessed as decrease in replicon RNA content by RT-qPCR analysis; type: functional, cell-based, Hepacivirus hominis
Summary of the method: (§3)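 Subgenomic genotype 1b HCV replicon cells: Huh-9-13 (Huh-7 background, no luciferase reporter) and HuH6 (different adaptive mutations). EC50 from decrease in replicon RNA measured by RT-qPCR. Host-cell proliferation and metabolism checked in parallel by MTS assay.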

[12] = molecular target: RNA-directed RNA polymerase (Hepacivirus hominis, UniProt O39930, P495L); assay: Inhibition of RNA-dependent RNA polymerase activity of HCV genotype 1b HC-J4 recombinant N-terminal histidine tagged C-terminal 21 aminoacids truncated NS5B polymerase P495L mutant at thumb site 1 after 1 hr by standard primer dependent elongation assay; design: species or system Hepatitis C virus isolate HC-J4
Sequence of RNA-directed RNA polymerase (Hepacivirus hominis, UniProt O39930, P495L) (O39930 entry or part of it P495L): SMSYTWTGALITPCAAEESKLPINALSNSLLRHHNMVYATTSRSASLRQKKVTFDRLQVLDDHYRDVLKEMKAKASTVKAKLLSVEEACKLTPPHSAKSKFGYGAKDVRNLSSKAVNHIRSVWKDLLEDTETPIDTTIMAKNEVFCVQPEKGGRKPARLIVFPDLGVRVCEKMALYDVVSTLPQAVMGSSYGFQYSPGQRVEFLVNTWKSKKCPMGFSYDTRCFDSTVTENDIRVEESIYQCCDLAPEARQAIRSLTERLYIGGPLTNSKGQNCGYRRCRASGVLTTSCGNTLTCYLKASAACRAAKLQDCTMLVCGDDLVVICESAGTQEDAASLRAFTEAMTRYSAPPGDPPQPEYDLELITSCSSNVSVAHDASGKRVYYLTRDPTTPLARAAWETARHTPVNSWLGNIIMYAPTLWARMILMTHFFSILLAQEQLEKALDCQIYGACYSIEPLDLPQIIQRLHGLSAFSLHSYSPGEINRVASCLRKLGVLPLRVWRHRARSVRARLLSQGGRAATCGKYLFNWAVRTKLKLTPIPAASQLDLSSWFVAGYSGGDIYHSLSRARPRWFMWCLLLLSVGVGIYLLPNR
Summary of the method: (§4)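 Recombinant NS5BCΔ21 genotype 1b mutants, M414T, M423T and P495L, each run in a primer-dependent elongation assay as for wild-type enzyme. IC50 is the mean ± SD of two independent experiments in duplicate.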

[13] = molecular target: RNA-directed RNA polymerase (Hepacivirus hominis, UniProt O39930, M423T); assay: Inhibition of RNA-dependent RNA polymerase activity of HCV genotype 1b HC-J4 recombinant N-terminal histidine tagged C-terminal 21 aminoacids truncated NS5B polymerase M423T mutant at thumb site 2 after 1 hr by standard primer dependent elongation assay; design: species or system Hepatitis C virus isolate HC-J4; summary of the method: as §4
Sequence of RNA-directed RNA polymerase (Hepacivirus hominis, UniProt O39930, M423T) (O39930 entry or part of it M423T): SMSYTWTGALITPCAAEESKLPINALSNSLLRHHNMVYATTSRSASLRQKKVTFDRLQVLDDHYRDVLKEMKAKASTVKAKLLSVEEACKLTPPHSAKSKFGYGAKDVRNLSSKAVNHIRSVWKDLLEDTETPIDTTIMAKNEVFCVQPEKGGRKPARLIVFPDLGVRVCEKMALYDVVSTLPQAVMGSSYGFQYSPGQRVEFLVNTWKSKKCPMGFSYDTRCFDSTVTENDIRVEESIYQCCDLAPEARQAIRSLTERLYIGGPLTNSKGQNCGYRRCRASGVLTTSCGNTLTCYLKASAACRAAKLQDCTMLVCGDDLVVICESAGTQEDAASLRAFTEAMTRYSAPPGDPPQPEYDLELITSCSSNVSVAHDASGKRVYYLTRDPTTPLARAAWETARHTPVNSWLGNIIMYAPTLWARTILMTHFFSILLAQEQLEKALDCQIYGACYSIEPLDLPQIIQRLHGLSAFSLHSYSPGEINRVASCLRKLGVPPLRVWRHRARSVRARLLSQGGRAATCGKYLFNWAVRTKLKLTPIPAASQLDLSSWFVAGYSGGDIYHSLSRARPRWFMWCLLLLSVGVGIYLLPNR

[14] = test system: Hepatitis C virus isolate HC-J4; assay: Ratio of IC50 for HCV genotype 1b HC-J4 recombinant N-terminal histidine tagged C-terminal 21 aminoacids truncated NS5B polymerase M414T mutant at palm site 1 to HCV genotype 1b HC-J4 recombinant N-terminal histidine tagged C-terminal 21 aminoacids truncated wild type NS5B polymerase
Summary of the method: (§5)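 Fold change is the mutant NS5BCΔ21 IC50 (M414T, M423T or P495L) divided by the wild-type IC50. Both were measured in a primer-dependent elongation assay, from two independent experiments in duplicate.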

[15] = test system: Hepatitis C virus isolate HC-J4; assay: Ratio of IC50 for HCV genotype 1b HC-J4 recombinant N-terminal histidine tagged C-terminal 21 aminoacids truncated NS5B polymerase P495L mutant at thumb site 1 to HCV genotype 1b HC-J4 recombinant N-terminal histidine tagged C-terminal 21 aminoacids truncated wild type NS5B polymerase; summary of the method: as §5
[16] = test system: Hepatitis C virus isolate HC-J4; assay: Ratio of IC50 for HCV genotype 1b HC-J4 recombinant N-terminal histidine tagged C-terminal 21 aminoacids truncated NS5B polymerase M423T mutant at thumb site 2 to HCV genotype 1b HC-J4 recombinant N-terminal histidine tagged C-terminal 21 aminoacids truncated wild type NS5B polymerase; summary of the method: as §5
[17] = molecular target: RNA-directed RNA polymerase (Hepacivirus hominis, UniProt O39930, M414T); assay: Inhibition of RNA-dependent RNA polymerase activity of HCV genotype 1b HC-J4 recombinant N-terminal histidine tagged C-terminal 21 aminoacids truncated NS5B polymerase M414T mutant at palm site 1 after 1 hr by standard primer dependent elongation assay; design: species or system Hepatitis C virus isolate HC-J4; summary of the method: as §4
Sequence of RNA-directed RNA polymerase (Hepacivirus hominis, UniProt O39930, M414T) (O39930 entry or part of it M414T): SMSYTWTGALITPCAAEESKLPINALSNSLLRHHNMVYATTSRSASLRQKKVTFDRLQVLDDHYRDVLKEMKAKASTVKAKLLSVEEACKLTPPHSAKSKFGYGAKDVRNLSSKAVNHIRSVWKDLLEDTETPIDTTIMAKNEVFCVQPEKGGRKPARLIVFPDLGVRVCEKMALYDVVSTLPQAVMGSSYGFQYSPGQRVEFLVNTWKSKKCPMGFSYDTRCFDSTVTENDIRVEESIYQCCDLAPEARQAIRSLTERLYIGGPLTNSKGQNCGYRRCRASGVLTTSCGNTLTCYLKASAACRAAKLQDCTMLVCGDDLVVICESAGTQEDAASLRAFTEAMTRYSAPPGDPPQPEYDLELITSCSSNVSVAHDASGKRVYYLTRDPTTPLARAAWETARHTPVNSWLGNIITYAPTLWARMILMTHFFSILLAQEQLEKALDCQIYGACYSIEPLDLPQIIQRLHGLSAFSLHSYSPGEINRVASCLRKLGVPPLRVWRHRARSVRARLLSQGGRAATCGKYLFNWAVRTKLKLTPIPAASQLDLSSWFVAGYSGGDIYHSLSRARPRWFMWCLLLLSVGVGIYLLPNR

[18] = test system: Hepatitis C virus; assay: Antiviral activity against HCV genotype 1b I389luc-ubi-neo/NS3-3'/5.1 replicon infected in human Huh5-2 cells assessed as inhibition of virus replication by luciferase assay; type: functional, cell-based, Hepacivirus hominis; details: Huh-5-2
[19] = Cytostatic activity against human Huh5-2 cells carrying HCV genotype 1b I389luc-ubi-neo/NS3-3'/5.1 replicon assessed as reduction in metabolic activity after 72 hrs by MTS assay; type: ADME, cell-based, Huh-5-2; details: huh-5-2, 72 h
Summary of the method: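 Replicon-bearing Huh-5-2 cells run in parallel with the antiviral read-out; CC50 is the concentration halving MTS bioreduction to formazan, taken as the antimetabolic effect on host cells; mean ± SD from at least three dose–response curves.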

[20] = Cytotoxicity against human Huh5-2 cells carrying HCV genotype 1b I389luc-ubi-neo/NS3-3'/5.1 replicon assessed as cell morphological changes after 72 hrs by microscopic analysis; type: cell-based; details: huh-5-2, 72 h
Summary of the method: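 Huh-5-2 replicon cells examined by microscopy for changes in cell morphology after 72 h of compound treatment.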

[21] = Selectivity index, ratio of CC50 for human Huh5-2 cells to EC50 for HCV genotype 1b I389luc-ubi-neo/NS3-3'/5.1 replicon infected in human Huh5-2 cells; design: species or system Huh-5-2
[22] = test system: Hepatitis C virus; assay: Antiviral activity against HCV genotype 1b I389luc-ubi-neo/NS3-3'/5.1 replicon infected in human Huh6 cells assessed as decrease in replicon RNA content by RT-qPCR analysis; type: functional, cell-based, Hepacivirus hominis; details: HuH-6; summary of the method: as §3
[23] = Cytostatic activity against human Huh-9-13 cells carrying HCV genotype 1b I389luc-ubi-neo/NS3-3'/5.1 replicon assessed as reduction in metabolic activity after 72 hrs by MTS assay; type: ADME, cell-based
Summary of the method: (§6)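 MTS assay measuring bioreduction to formazan, read as host-cell metabolism/proliferation in subgenomic genotype 1b replicon cells. It was run alongside RT-qPCR-based antiviral testing. Huh-9-13 replicon cells lack the luciferase reporter, carry different adaptive mutations and more HCV RNA than Huh-5-2. HuH6 replicon cells use a different host line from Huh-7 and have distinct adaptive mutations. CC50 is the concentration that halves MTS reduction.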

[24] = Cytostatic activity against human Huh6 cells carrying HCV genotype 1b I389luc-ubi-neo/NS3-3'/5.1 replicon assessed as reduction in metabolic activity after 72 hrs by MTS assay; type: ADME, cell-based; summary of the method: as §6
[25] = Lipophilicity, log P of the compound by shake flask method; type: physicochemical; details: octanol/water
Summary of the method: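 Shake flask: compound dissolved in octanol, then 2.5 mL octanol with 2.5 mL water, sealed and agitated, 10 h to equilibrium. Each phase analysed by HPLC (C18, 50% ACN/50% H2O, 0.8 mL/min, UV).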

CN1c2c(C(=O)Nc3ccc(NS(C)(=O)=O)cc3)nn(-c3cccc(Cl)c3)c2-c2ccccc2S1(=O)=O
Papp [1]: 2.3 ×10⁻⁶ cm/s | Papp [2]: 4.2 ×10⁻⁶ cm/s | R% [3]: 7.3% | R% [4]: 3.2% | remaining at 1 h [5]: 99.9% | Activity [6]: Non-toxic | Activity [7]: Toxic | Activity [8]: Toxic | inhibition [9]: > 50% | IC50 [10]: 4.3 µM | EC50 [11]: 7.6 µM | IC50 [12]: 5.1 µM | IC50 [13]: 9.3 µM | Ratio IC50 [14]: 29.7 | Ratio IC50 [15]: 1.2 | Ratio IC50 [16]: 2.2 | IC50 [17]: 128 µM | EC50 [18]: 9.8 µM | EC90 [18]: 41 µM | CC50 [19]: > 179 µM | Activity [20]: Toxic | Ratio CC50/EC50 [21]: >18 | EC50 [22]: 14 µM | CC50 [23]: > 90 µM | CC50 at 72 h [24]: > 90 µM | logP [25]: 2.11
